# The source made the active and inactive calls. The rule behind the calls is not given here.
# Key:
# [1] = target: Carbonic anhydrase 9 (Homo sapiens, UniProt Q16790); assay: Inhibition of human CA9 after 15 mins by stopped-flow CO2 hydration assay
# [2] = target: Carbonic anhydrase 2 (Homo sapiens, UniProt P00918); assay: Inhibition of human CA2 after 15 mins by stopped-flow CO2 hydration assay
# [3] = target: Carbonic anhydrase 1 (Homo sapiens, UniProt P00915); assay: Inhibition of human CA1 after 15 mins by stopped-flow CO2 hydration assay
# [4] = target: Carbonic anhydrase 12 (Homo sapiens, UniProt O43570); assay: Inhibition of human CA12 after 15 mins by stopped-flow CO2 hydration assay
# [5] = test system: HT-29; assay: Antiproliferative activity against human HT-29 cells at 30 to 100 uM after 16 hrs under normoxic conditions by MTT assay; assay type: functional, cell-based
# Outline: (§1)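 HT-29 colon cancer cells in DMEM high glucose with 20% FBS were seeded at 1·10^4/well. After 24 h they were exposed to 0–300 μM compound for 16, 48 or 72 h in air (20% O2, 5% CO2, 37 °C). MTT (1 mg/ml) was added for 30 min, formazan dissolved in DMSO and read at 550 nm. Viability is relative to untreated control (100%). Quadruplicates on ≥3 cell batches, mean ± SEM.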
# [6] = Solubility of the compounds at 300 uM; assay type: physicochemical
# [7] = test system: HT-29; assay: Antiproliferative activity against human HT-29 cells at 30 to 100 uM after 48 hrs under normoxic conditions by MTT assay; assay type: functional, cell-based; outline: as §1
# [8] = test system: HT-29; assay: Antiproliferative activity against human HT-29 cells at 30 to 300 uM after 48 hrs under hypoxic conditions by MTT assay; assay type: functional, cell-based
# Outline: (§2)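 Hypoxic workstation at 0.1% O2, 5% CO2 and residual N2. HT-29 cells (DMEM high glucose, 20% FBS; 1·10^4/well) were treated 24 h post-plating with 0–300 μM compound for 16, 48 or 72 h. Viability was measured by MTT reduction (1 mg/ml, 30 min, 37 °C; DMSO-dissolved formazan, A550) and expressed as % of untreated control. Quadruplicates, ≥3 batches, mean ± SEM.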
# [9] = test system: HT-29; assay: Antiproliferative activity against human HT-29 cells at 30 to 300 uM after 48 hrs under normoxic conditions by MTT assay; assay type: functional, cell-based; outline: as §1
# [10] = test system: HT-29; assay: Antiproliferative activity against human HT-29 cells at 30 to 300 uM after 72 hrs under hypoxic conditions by MTT assay; assay type: functional, cell-based; outline: as §2
# [11] = test system: HT-29; assay: Antiproliferative activity against human HT-29 cells after 16 hrs under normoxic conditions by MTT assay; assay type: functional, cell-based; outline: as §1
# [12] = test system: HT-29; assay: Antiproliferative activity against human HT-29 cells at 30 to 300 uM after 16 hrs under normoxic conditions by MTT assay; assay type: functional, cell-based; outline: as §1
# [13] = test system: HT-29; assay: Antiproliferative activity against human HT-29 cells at 30 uM after 48 hrs under hypoxic conditions by MTT assay; assay type: functional; outline: as §2
# [14] = test system: HT-29; assay: Antiproliferative activity against human HT-29 cells at 100 uM after 48 hrs under normoxic conditions by MTT assay; assay type: functional; outline: as §1
# [15] = test system: HT-29; assay: Antiproliferative activity against human HT-29 cells at 30 to 100 uM after 72 hrs under hypoxic conditions by MTT assay; assay type: functional, cell-based; outline: as §2
# [16] = test system: HT-29; assay: Antiproliferative activity against human HT-29 cells at 30 to 100 uM after 72 hrs under normoxic conditions by MTT assay; assay type: functional, cell-based; outline: as §1
# [17] = test system: HT-29; assay: Antiproliferative activity against human HT-29 cells at 100 uM after 72 hrs under hypoxic conditions by MTT assay; assay type: functional; outline: as §2
# Carbonic anhydrase 1, sequence (P00915 whole entry): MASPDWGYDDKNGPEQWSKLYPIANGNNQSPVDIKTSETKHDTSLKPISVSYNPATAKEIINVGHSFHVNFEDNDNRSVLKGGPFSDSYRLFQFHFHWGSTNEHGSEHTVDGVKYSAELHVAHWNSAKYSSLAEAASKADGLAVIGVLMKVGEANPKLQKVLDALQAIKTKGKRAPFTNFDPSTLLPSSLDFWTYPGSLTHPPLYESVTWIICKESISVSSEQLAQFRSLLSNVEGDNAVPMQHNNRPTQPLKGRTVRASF
# Carbonic anhydrase 12, sequence (O43570 whole entry): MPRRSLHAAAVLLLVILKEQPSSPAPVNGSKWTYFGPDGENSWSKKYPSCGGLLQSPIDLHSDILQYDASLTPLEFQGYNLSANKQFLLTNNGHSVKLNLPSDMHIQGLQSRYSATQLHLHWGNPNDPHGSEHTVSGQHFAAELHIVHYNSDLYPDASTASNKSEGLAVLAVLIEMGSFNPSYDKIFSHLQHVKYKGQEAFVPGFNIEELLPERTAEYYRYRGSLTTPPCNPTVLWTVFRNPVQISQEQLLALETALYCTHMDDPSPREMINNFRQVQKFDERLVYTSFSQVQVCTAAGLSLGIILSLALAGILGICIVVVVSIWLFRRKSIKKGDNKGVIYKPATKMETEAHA
SMILES,Ki [1] [nM],Ki [2] [µM],Ki [3] [µM],Ki [4] [nM],further results
Cn1nc2c(c1Cc1ccccc1)c(=O)oc1ccccc12,555,> 10,> 10,33.3,
Cc1nn(-c2ccc(Cl)cc2)c2c1c(=O)oc1ccccc12,403,> 10,> 10,> 10000,
Cc1nn(-c2ccccc2)c2c1c(=O)oc1ccc(N(C)C)cc12,59.4,> 10,> 10,360,
O=c1oc2ccccc2c2nn(-c3ccccc3)cc12,37.6,> 10,> 10,> 10000,
CC(=O)c1cc2cc([N+](=O)[O-])ccc2oc1=O,44.9,> 10,> 10,695,
Cc1nn(-c2ccccc2)c2c1c(=O)oc1ccc(NC(=O)Nc3ccccc3)cc12,77.9,> 10,> 10,583,
Cc1nn(-c2ccccc2)c2c1c(=O)oc1ccc(Br)cc12,8.5,> 10,> 10,7.1,
CC(=O)c1cc2ccccc2oc1=O [3-ACETYLCOUMARIN],152,> 10,> 10,7.8,
Cc1cc2nn(-c3ccccc3)c(C)c2c(=O)o1,41.4,> 10,> 10,> 10000,Activity [8]: Active; Activity [9]: Active; Activity [10]: Active; Activity [11]: Dose-dependent effect
O=c1oc2ccccc2c2c1cnn2-c1ccccc1,30.1,> 10,> 10,> 10000,Activity [8]: Active; Activity [9]: Active; Activity [12]: Active; Activity [13]: <=70%
Cc1nn(-c2ccccc2)c2c1c(=O)oc1ccc([N+](=O)[O-])cc12,27.1,> 10,> 10,> 10000,Activity [8]: Active; Activity [9]: Active; Activity [11]: Dose-dependent effect
Cc1nn(-c2ccccc2)c2c1c(=O)oc1ccccc12,9.6,> 10,> 10,5.8,Activity [8]: Active; Activity [9]: Active; Activity [11]: Dose-dependent effect
O=c1oc2ccccc2c2c1c(Cc1ccccc1)nn2Cc1ccccc1,31.5,> 10,> 10,819,
CNc1ccc2oc(=O)c3c(C)nn(-c4ccccc4)c3c2c1,51.3,> 10,> 10,737,
Cc1nn(-c2ccccc2)c2c1c(=O)oc1ccc(N)cc12,34.5,> 10,> 10,> 10000,Activity [8]: Active; Activity [9]: Active; Activity [10]: Active; Activity [12]: Active
CC(=O)c1cc2cc([N+](=O)[O-])c(Cl)cc2oc1=O,561,> 10,> 10,6400,
Cc1cc2c(c(C)nn2-c2ccccc2)c(=O)o1,26.6,> 10,> 10,518,
CC(=O)c1c(O)c2ccccc2oc1=O,35.9,> 10,> 10,453,
CC(=O)c1c(O)c2cc(Br)ccc2oc1=O,8.2,> 10,> 10,5.6,Activity [5]: Active; solubility [6]: Insoluble; Activity [14]: 35%; Activity [7]: Active; Activity [15]: Active; Activity [8]: Active; Activity [16]: Active
Cc1nn(-c2ccccc2)c2c1c(=O)oc1ccc(NCc3ccccc3)cc12,37.8,> 10,> 10,360,
Cn1nc(Cc2ccccc2)c2c(=O)oc3ccccc3c21,19.7,> 10,> 10,343,
COc1c(C(C)=O)c(=O)oc2ccc(Br)cc12,90.7,> 10,> 10,706,
Cc1nn(-c2ccccc2)c2c1c(=O)oc1ccc(NC(=O)c3ccccc3)cc12,15.3,> 10,> 10,> 10000,Activity [17]: 40%; Activity [14]: 50%; Activity [9]: Active; Activity [10]: Active; Activity [12]: Active
Cc1nn(-c2ccccc2C(=O)O)c2c1c(=O)oc1ccccc12,76.8,> 10,> 10,27.3,
Cc1nn(-c2ccccc2)c2c1c(=O)oc1cc(Cl)c([N+](=O)[O-])cc12,801,> 10,> 10,6060,
Cc1c2c(=O)oc3ccccc3c2nn1-c1ccccc1,38.1,> 10,> 10,593,
Cc1nn(-c2ccccc2)c2c1c(=O)oc1cc(Cl)ccc12,57.9,> 10,> 10,819,

# The next lines start with results.
Ki [1] [nM],Ki [2] [µM],Ki [3] [µM],Ki [4] [nM],SMILES,further results
46.4,> 10,> 10,737,CCOc1c(C(C)=O)c(=O)oc2ccc(Br)cc12,
1960,> 10,> 10,24.7,Cc1nn(-c2ccc(C(=O)O)cc2)c2c1c(=O)oc1ccccc12,
25.2,> 10,> 10,> 10000,Cc1c2c(=O)oc3ccc(Br)cc3c2nn1-c1ccccc1,
371,> 10,> 10,732,Cc1nn(Cc2ccccc2)c2c1c(=O)oc1ccccc12,
,> 10,> 10,> 10000,Cc1ccc(-n2nc(C)c3c(=O)oc4ccccc4c32)cc1,Activity [5]: Active; solubility [6]: Insoluble; Activity [7]: Active
290,> 10,> 10,672,O=c1oc2ccccc2c2nn(Cc3ccccc3)c(Cc3ccccc3)c12,
44.2,> 10,> 10,357,CC(=O)c1c(O)c2cc([N+](=O)[O-])ccc2oc1=O,
35.8,> 10,> 10,360,Cc1c2c(=O)oc3ccc([N+](=O)[O-])cc3c2nn1-c1ccccc1,
28.4,> 10,> 10,674,COc1c(C(C)=O)c(=O)oc2ccccc12,
809,> 10,> 10,4530,CC(=O)c1cc2ccc(Cl)cc2oc1=O,
26.8,> 10,> 10,646,CC(=O)Nc1ccc2oc(=O)c3c(C)nn(-c4ccccc4)c3c2c1,
40.2,> 10,> 10,> 10000,COc1ccc(-n2nc(C)c3c(=O)oc4ccccc4c32)cc1,

# Reference: ChEMBL document CHEMBL4145519, “Structural investigations on coumarins leading to chromeno[4,3-c]pyrazol-4-ones and pyrano[4,3-c]pyrazol-4-ones: New scaffolds for the design of the tumor-associated carbonic anhydrase isoforms IX and XII” (Eur J Med Chem, 2018)
